Data on 96 compounds can be found in ChEMBL document CHEMBL4513216, “Probing the Open Global Health Chemical Diversity Library for Multistage-Active Starting Points for Next-Generation Antimalarials” (ACS Infect Dis, 2020).

A short description of this data set: Toxicity liver stage against HepG2, at 10uM. Set-up: test concentration 10 uM, cell line HepG2-A16-CD81EGFP. The conditions noted are these: human, HepG2-A16-CD81EGFP cells; read-out: INHIBITION
Format: cell-based. Summed up:
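Uninfected HepG2-A16-CD81EGFP cells, 3 × 10^3 per well, 1536-well, plated on prespotted compound at 10 μM final, parasite-free screening media added to match infected plates; puromycin 10 μM positive, DMSO 0.5% negative; run in parallel with 48 h PbLuc assay at 37 °C, 5% CO2; viability by CellTiter-Glo luminescence, normalized to controls.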
`Cc1cccc(N2CCN(CCC(=O)NCc3nnc[nH]3)CC2)c1`: the cytotoxicity at 10 µM was -6.26%.

With `Cc1cc(NC(=O)N2CCC[C@@H]2CO)nn1-c1ccccc1Cl`, the cytotoxicity at 10 µM is -1.29%.

On to `CN(C1CCCC1)C(C)(C)C(=O)NCCNC(N)=O`, for which the cytotoxicity at 10 µM is -46.3%.

In the case of `CC(C)OCCC(=O)N(C)CCCc1cc(-c2ccccc2)no1`, the cytotoxicity at 10 µM is -15.3%.

For the compound `CC(C)Nc1ncccc1C(=O)NCc1ncc[nH]1`, the cytotoxicity at 10 µM was -7.9%.

On to `O=C(c1cscn1)N1CCc2c(COCC3CC3)cncc2C1`, for which the cytotoxicity at 10 µM is -105%.

In the case of `C[C@@H]1CN(Cc2ccco2)CCN1C(=O)Cc1ccccc1F`, the cytotoxicity at 10 µM is 4.94%.

For `Cc1noc2ncc(C(=O)NCC3CCCO3)cc12` (stereo unspecified), the cytotoxicity at 10 µM is -10.2%.

Turning to `CC1c2ncc(CN3CCN(C)CC3)n2CCN1CC1CC1` (stereo unspecified), the cytotoxicity at 10 µM is -20.3%.

As to `COCCN(Cc1ccoc1)C(=O)c1c(F)cccc1Cl`, the cytotoxicity at 10 µM is -0.11%.

`CN(C)S(=O)(=O)N1C[C@@H](OCc2ccccn2)[C@H]2OCCC[C@H]21`: the cytotoxicity at 10 µM turned out to be 10.7%.

Regarding `O=C(NCCc1ccn(-c2ccccc2)n1)N1CCC1`, the cytotoxicity at 10 µM was -0.361%.

On to `Cc1sc2ccccc2c1S(=O)(=O)NCCNC(=O)C(C)C`, for which the cytotoxicity at 10 µM was -0.238%.

For the compound `CN(C)c1cccc(C(=O)N2CCCC2c2ncc3c(n2)CCNC3)c1` (stereo unspecified), the cytotoxicity at 10 µM is -9.97%.

As for `CN1CCC(Cc2cccc(-c3cc(F)ccc3C(=O)O)n2)CC1`, the cytotoxicity at 10 µM is -3.22%.

In the case of `CCC(=O)N1CCCC1c1nccnc1Nc1nc(C)cc(C)n1` (stereo unspecified), the cytotoxicity at 10 µM is 3.99%.

Turning to `CCCOc1ccc(CN)c(OC(F)F)c1`, the cytotoxicity at 10 µM is -41.7%.

`CC(C)(C)c1nc(CN2CCC(N3CCCCC3)CC2)no1`: the cytotoxicity at 10 µM is -0.48%.

Take `CCCS(=O)(=O)N1CCC(NC(=O)c2ccc(C)s2)CC1`: the cytotoxicity at 10 µM was -11.4%.

In the case of `Cc1nc2c(c(N3CCCC(OCc4ccccn4)C3)n1)CCNCC2` (stereo unspecified), the cytotoxicity at 10 µM came to 0.383%.

Regarding `CC(C)OCCOCc1cccc(NC(=O)NCC(=O)N(C)C)c1`, the cytotoxicity at 10 µM was -5.53%.

As to `Cc1nc2c(c(N3CCC(CN4CCCC4=O)CC3)n1)CCNCC2`, the cytotoxicity at 10 µM came out at 8.64%.

As for `CC(=O)NCCn1ccnc1-c1cccc(C(C)N(C)C)c1` (stereo unspecified), the cytotoxicity at 10 µM is 2.4%.

Consider `Cc1cc(NC(=O)CNc2cccc(OC(F)F)c2C)n(C)n1`, for which the cytotoxicity at 10 µM is 9.47%.

Regarding `O=C(CCc1cscn1)N1CCCC(n2cncn2)C1` (stereo unspecified), the cytotoxicity at 10 µM was -3.81%.

In the case of `O=C(NCc1cccs1)C1CN(C(=O)c2cccs2)CC12CCOCC2` (stereo unspecified), the cytotoxicity at 10 µM was -11.5%.

For `CC(=O)Nc1ccc2nc(CN(C)Cc3noc(C)n3)ccc2c1`, the cytotoxicity at 10 µM came to 3.47%.

Take `Cc1nc2ccc(C(=O)N3CCn4c(C)nnc4C3)cc2nc1C`: the cytotoxicity at 10 µM was -6.2%.

Consider `CC(C)=CCN1CCN(Cc2cc(C)c(O)c(C)c2)CC1CCO` (stereo unspecified), for which the cytotoxicity at 10 µM is -7.44%.

As to `COCC1CC2(CCN(C(=O)c3ccc(F)c(Cl)c3)CC2)CO1` (stereo unspecified), the cytotoxicity at 10 µM is -131%.

With `CC(C)CN1CCS(=O)(=O)[C@@H]2CCN(S(=O)(=O)c3ccccc3)CC[C@@H]21`, the cytotoxicity at 10 µM worked out at 3.62%.

`Cc1cccc(NC(=O)[C@@H]2CCCN2Cc2nc3ccccc3o2)n1`: the cytotoxicity at 10 µM was -4.61%.

Take `COc1cc(CCC(=O)NCC2CCCN2C)ccc1OCC(F)(F)F` (stereo unspecified): the cytotoxicity at 10 µM was -5.99%.

In the case of `Cc1csc(N2CCN(C(=O)c3ccc(C)s3)CC2)n1`, the cytotoxicity at 10 µM was -24.3%.

Regarding `Cc1nc(C)c(C(=O)Nc2cccc(CN3CCC(CO)CC3)c2)o1`, the cytotoxicity at 10 µM is -154%.

Turning to `Cc1cc(C(=O)NCCn2nc3ccccn3c2=O)[nH]n1`, the cytotoxicity at 10 µM is -4.92%.

Take `CN(Cc1nc(-c2ccoc2)no1)C1CCCN(c2cccnn2)C1` (stereo unspecified): the cytotoxicity at 10 µM is -14.8%.

Take `CN(CCc1nccs1)C(=O)CC1(O)CCCCC1`: the cytotoxicity at 10 µM was -6.16%.

With `CN(Cc1cnc2ccccc2c1)C(=O)C(c1ccccc1F)N(C)C` (stereo unspecified), the cytotoxicity at 10 µM was -6.88%.

For `O=S(=O)(NCc1ccccc1)Nc1ccc(-n2cncn2)cc1`, the cytotoxicity at 10 µM is 4.44%.

`c1cncc(OCC2CN(Cc3ccco3)Cc3nccn3C2)c1` (stereo unspecified): the cytotoxicity at 10 µM is -20.4%.

Take `COc1ccc(OCc2cc(C(=O)N3CC=CC3)n[nH]2)c(Cl)c1`: the cytotoxicity at 10 µM was found to be 7.26%.

`N[C@H]1CN(S(=O)(=O)c2cccnc2)C[C@@H]1C1CC1`: the cytotoxicity at 10 µM is 7.28%.

Take `CNC(=O)[C@@H]1C[C@H]2CN(C(=O)c3ccco3)C[C@H]2N1C(C)C`: the cytotoxicity at 10 µM is -1.84%.

`Cc1nn(C)c(C)c1S(=O)(=O)N1CC[C@@H]2O[C@@H](C)C[C@H]2C1`: the cytotoxicity at 10 µM worked out at 7.15%.

For the compound `O=C(O)c1ccnc(-c2ccnc(N3CCCCCC3)n2)c1`, the cytotoxicity at 10 µM was -10%.

As for `CCN1C(=O)CCC12CCCN(S(=O)(=O)c1cccc(C)c1)CC2` (stereo unspecified), the cytotoxicity at 10 µM is -4.54%.

On to `O=C(Cc1cccs1)N1C[C@@H]2OCCN(CC3CCCO3)[C@@H]2C1` (stereo partly specified), for which the cytotoxicity at 10 µM is -11%.

`CCCN1CCN(C(=O)c2cccnc2)CC1`: the cytotoxicity at 10 µM was -48.5%.

Take `O=C(NC[C@H]1OC[C@@H](NC2CCC(F)(F)CC2)[C@@H]1O)c1ccccc1`: the cytotoxicity at 10 µM was -4.1%.

Regarding `Cc1cc(C(=O)NCCN2CCCC(C)C2)nn1C(C)(C)C` (stereo unspecified), the cytotoxicity at 10 µM worked out at 9.34%.

For the compound `CCN1CCN(C(=O)c2ccc3c(c2)NC(=O)CN3)[C@H]2CS(=O)(=O)C[C@H]21`, the cytotoxicity at 10 µM is -52.9%.

Take `CC(=O)N1CCCC1c1nc(C)no1` (stereo unspecified): the cytotoxicity at 10 µM is -14.8%.

In the case of `Cc1ccc(S(=O)(=O)NC2CC2)cc1C`, the cytotoxicity at 10 µM is -10.6%.

Regarding `CCS(=O)(=O)N1CCCC2(CCCC(=O)N2C)C1` (stereo unspecified), the cytotoxicity at 10 µM amounted to 8.86%.

Consider `CC(Nc1nc2c(cnn2C)c(=O)[nH]1)c1ccccn1` (stereo unspecified), for which the cytotoxicity at 10 µM came to 13.3%.

Regarding `O=C(NC[C@H]1OC[C@@H]2CCN(C(=O)c3ccco3)C[C@@H]21)C1CC1`, the cytotoxicity at 10 µM was -6.2%.

With `Cc1nc(CN2C[C@@H]3CN(c4ncccn4)C[C@@H]3C2=O)cs1`, the cytotoxicity at 10 µM worked out at 5.16%.

Turning to `COc1ccccc1C(C)NC(=O)NCCC(=O)NC1CCCCC1` (stereo unspecified), the cytotoxicity at 10 µM turned out to be 0.0119%.

In the case of `Cc1ccccc1CS(=O)(=O)CC(=O)N(C)Cc1ccccc1F`, the cytotoxicity at 10 µM was -0.969%.

For `CN1CCN([C@H]2CCN(C(=O)c3cc(Cl)cn3C)C[C@H]2CCCO)CC1`, the cytotoxicity at 10 µM worked out at 0.174%.

On to `Cc1cc(Oc2ccccc2F)nc(C2CCCCN2)n1` (stereo unspecified), for which the cytotoxicity at 10 µM was 8.44%.

Turning to `CCCc1nnc(NCc2ccc(OC)c(C#N)c2)o1`, the cytotoxicity at 10 µM is -0.808%.

On to `O=C(Nc1cccnc1)[C@H]1C[C@H]2CN(S(=O)(=O)C3CC3)C[C@@H]1O2`, for which the cytotoxicity at 10 µM is -71.8%.

With `COc1cc(CNC(C)c2ccc(F)c(F)c2)cc2c1OCCO2` (stereo unspecified), the cytotoxicity at 10 µM was -1.58%.

For `CCc1ccc(C2COCCN2C(=O)NCc2cccc(C#N)c2)o1` (stereo unspecified), the cytotoxicity at 10 µM is -0.838%.

In the case of `CC(C)n1ccnc1C1CCCN(c2ccncc2F)C1` (stereo unspecified), the cytotoxicity at 10 µM is -4.96%.

With `Fc1cccc(-c2n[nH]cc2-c2nc(CN3CCOCC3)no2)c1`, the cytotoxicity at 10 µM is -7.58%.

Turning to `Cc1nc(C)n(CC2CCCCN2CCc2ccncc2)n1` (stereo unspecified), the cytotoxicity at 10 µM is -6.3%.

As to `O=C(NC1CCC1)[C@@H]1C[C@@H]2CCN(Cc3ccncc3)C[C@H]2O1`, the cytotoxicity at 10 µM was -22.5%.

As to `CN(C)S(=O)(=O)N1CCN(C(=O)c2cc(-c3ccc(Br)s3)n[nH]2)CC1`, the cytotoxicity at 10 µM was -2.66%.

`Cc1noc(C)c1-c1nc(C2CCCN(C(=O)CN)C2)ccc1CO` (stereo unspecified): the cytotoxicity at 10 µM is -3.11%.

For `CCN1CCN(c2ccc(C(=O)NC(C)c3ccncc3)cc2)CC1` (stereo unspecified), the cytotoxicity at 10 µM was -16.6%.

`Cc1noc(C)c1CN1CCn2cc(CN3CCOCC3)nc2C1`: the cytotoxicity at 10 µM turned out to be 4.71%.

As to `O=C(Cc1csc(N2CCNC2=O)n1)NC1(c2ccccc2)CCC1`, the cytotoxicity at 10 µM is -135%.

For `CN(C(=O)CCc1ccsc1)S(C)(=O)=O`, the cytotoxicity at 10 µM was found to be 0.347%.

Turning to `CC(C1CC1)N(C)C(=O)c1cnc(-c2ccc3c(c2)OCO3)s1` (stereo unspecified), the cytotoxicity at 10 µM was -7.06%.

Take `N#Cc1ccccc1C(=O)N1C[C@@H]2CC[C@H]1CN(Cc1ccccc1)C2`: the cytotoxicity at 10 µM was determined as 1.43%.

Take `O=C(NCC1CC1)C1CCCN(c2cccc(C(F)(F)F)n2)C1` (stereo unspecified): the cytotoxicity at 10 µM turned out to be 8.21%.

Consider `CCS(=O)(=O)N1CCc2ccc(NC(=O)Nc3ccccc3C)cc21`, for which the cytotoxicity at 10 µM was found to be 13.1%.

`c1ccc(CCCC2CN(Cc3ncc[nH]3)CCO2)cc1` (stereo unspecified): the cytotoxicity at 10 µM was -3.83%.

With `CC[C@@H]1N(Cc2ccoc2)CCC[C@]12CCC(=O)N2CCOC`, the cytotoxicity at 10 µM was determined as 11%.

Regarding `Cc1ccc(-c2nc(CN(C)C3CCS(=O)(=O)C3)cs2)o1` (stereo unspecified), the cytotoxicity at 10 µM is -8.05%.

With `CNC(=O)CCc1cc(C2CCCN2C(=O)CO)nc(C)n1` (stereo unspecified), the cytotoxicity at 10 µM is -0.785%.

As for `CSC(C)(C)CNC(=O)NC1CCN(CC2CC2)C1` (stereo unspecified), the cytotoxicity at 10 µM stood at 0.811%.

As to `CCC(CC)C(=O)N1CCOC2(COCCN(CC(=O)NC)C2)C1` (stereo unspecified), the cytotoxicity at 10 µM was 2.35%.

As to `Cc1cnn(CC2CCCCN2C(=O)CN(C)C2CC2)c1` (stereo unspecified), the cytotoxicity at 10 µM is -1.23%.

`CCc1nc(CN(C(C)=O)C2CCN(Cc3csc(C)n3)C2)no1` (stereo unspecified): the cytotoxicity at 10 µM was -12.8%.

Regarding `c1ncc(CN2CC(Cc3nccc4cc[nH]c34)C2)cn1`, the cytotoxicity at 10 µM was -1.06%.

Consider `CCc1nc(C)c(CN2CCOC(Cc3cccc4ccccc34)C2)[nH]1` (stereo unspecified), for which the cytotoxicity at 10 µM was -5.54%.

`O=C1CCNc2ncc(-c3ccc(Cl)cc3)cc2CN1C1CC1`: the cytotoxicity at 10 µM was 9.78%.

With `Cc1ncc2c(n1)CN(CCCOc1ccc(C#N)cc1)CC2`, the cytotoxicity at 10 µM is -3.9%.

As for `O[C@H]1[C@H](n2cc(CN3CCCC3)nn2)c2ccccc2C12CCNCC2`, the cytotoxicity at 10 µM was -3.76%.

As to `Cc1cc(N2CCCC2)c(C#N)c(C)n1`, the cytotoxicity at 10 µM turned out to be 10.4%.

For `O=C(NCc1cc[nH]n1)N1CCN(c2ccccc2Cl)CC1`, the cytotoxicity at 10 µM was -2.82%.

As for `O=C1COc2ccccc2N1CCCn1cnnn1`, the cytotoxicity at 10 µM amounted to 6.05%.
